Shown are actives, neighbours in structure and some others; about 1.9% of the full set was active somewhere.
aSyn 5UTR inh = MLPCN primary screen, SNCA 5' untranslated region; alpha-synuclein 5'UTR reporter, inhibitor activity; inhibition, % (tested at 7.5 µM); actives 0.82% (n = 300,000); in the data active means inhibition above about 60%; inconclusive means no clear call, values can overlap the other calls;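 further: H4 neuroglioblastoma cells stably carrying SNCA 5'UTR luciferase fusion; 0% = DMSO wells and 100% = positive control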
Jurkat NFkB inh = inhibitors of induced NF-kB luciferase reporter, primary screen, TCR NF-kB activation inhibitor project, cell-based, luminescence, uHTS | Jurkat, PMA/ionomycin-induced NF-kB luciferase reporter | inhibition, % at 4 µM | actives 0.53% (n = 330,000) | AID 435003, 2010; in the data active means inhibition above about 50%
697 NFkB inh = inhibitors of PMA/ionomycin-induced NF-kB reporter, 697 cells, primary screen, B-cell NF-kB inhibitor project, cell-based, luminescence, uHTS; AID 435022, 2010; actives 0.33% (n = 330,000); inhibition, % at 4 µM; 697 B-cell NF-kB luciferase reporter, 16 h; in the data active means inhibition above about 35%
H9c2 TAG inh = inhibitors of triacylglycerol accumulation, primary screen, cell-based, uHTS, fluorescence, H9c2; H9c2 cells, Nile Red lipid (TAG) fluorescence; cells loaded with 200 µM oleic acid; inhibition, % at 12.5 µM; actives 0.66% (n = 230,000);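 active means pattern-corrected inhibition of lipid staining of at least 50% with the nuclear-stain viability signal not falling by more than 50%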;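 further: 0% = DMSO wells and 100% = triacsin C control wells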
Hep lipid drop = inhibitors of hepatocyte lipid droplet formation, primary screen, imaging, high-throughput imaging, BODIPY stain. AML12 mouse hepatocytes, oleate lipid droplets. actives 0.4% (n = 240,000). AID 1656, 2009. inhibition, % at 6.5 µM;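 active means lipid droplet intensity inhibited by at least 50%, with more than 500 cells counted; inconclusive means wells with under 300 cells, treated as cytotoxic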
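Assay system: AML12 mouse liver cells | Compound: 6.5 µM single-point dosing | Schedule: Overnight exposure | Technique: Fluorescence imaging, 20x objective, two fields per well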
APP 5UTR inh = inhibitors of APP translation via 5'UTR reporter, primary screen, APP 5'UTR luciferase, SH-SY5Y cells; SH-SY5Y APP 5'UTR-luciferase reporter, luminescence; inhibition, % at 2 µM; actives 0.82% (n = 190,000);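 active means inhibition above a set limit, derived from the sample mean plus 3 SD, cut at about 45% in these data; inconclusive means one replicate passes the limit while the other fails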
697 NFkB conf = PMA/ionomycin-induced NF-kB reporter inhibitors, 697 retest, confirmation, B-cell NF-kB inhibitor project, cell-based, luminescence, single concentration; inhibition, % at 4 µM; shares compounds with 697 NFkB inh; 697 B-cell NF-kB luciferase, 16 h; actives 35% (n = 2,000); in the data active means inhibition mostly above about 28%, no sharp cut-off; inactive means mostly below about 22%
* hit, by the source's call; i = inactive; ? = inconclusive; . = no result given; ! = a repeat was not active.

SMILES	aSyn 5UTR inh	Jurkat NFkB inh	697 NFkB inh	H9c2 TAG inh	Hep lipid drop	APP 5UTR inh	697 NFkB conf
Cc1ccc(C(=O)N/N=C/c2nc3ccccc3n2C)cc1	-27	-15	39*	.	.	8	20
COc1ccc(S(=O)(=O)Nc2cc3c(C(C)=O)c(C)oc3c3ccccc23)cc1	82*	48	41*	30	-63	92*	32*
COc1ccc(OC)c(C2=Nn3c(nnc3-c3cc(OC)c(OC)c(OC)c3)SC2)c1	28	8	29	.	.	3	.
Cc1ccc(CNc2nc3ccccc3s2)s1	78*	-108	-265	-41	-3	-182	-293
C[C@@H]1CN([C@@H](C)CO)S(=O)(=O)c2ccc(/C=C/c3ccccc3)cc2O[C@@H]1CN(C)Cc1ccc(C(=O)O)cc1	.	.	.	2	.	.	.
CCCCN1C(=O)C(CC(=O)NCCN2CCOCC2)CC(C(=O)N(CC)CC)=C1C (stereo unspecified)	.	.	.	-3	.	.	.
O=C(Nc1ccc(N2CCCC2)cc1)c1cccc(Cl)c1	-137	-119	-266	.	4	.	-27
O=C(O)c1ccc(N/N=C/c2ccc(-c3cc(Cl)ccc3Cl)o2)cc1	-156	-29	-120	19	22	.	.
Clc1ccc(-c2nc3n(n2)Cc2ccccc2-3)cc1	-5	-116	-374	20	-4	-139	-301
O=C(Cn1ncc(Cl)c(Cl)c1=O)N1CCOCC1	-62	10	-12	.	-27	14	.
COc1ccc(OC)c(NS(=O)(=O)c2ccc(SC)cc2)c1	-161	31	-41	.	-2	4	.
CCOc1ccc(-c2noc(CCC(=O)NCC3CCCO3)n2)cc1OC (stereo unspecified)	-5	5	3	.	-5	.	.
CCC(=O)N1CCc2cc(S(=O)(=O)N3CCN(c4ccccc4Cl)CC3)ccc21	13	5	-11	.	9	.	.
COc1ccc(-n2ncc3c(N4CCC(C(N)=O)CC4)ncnc32)cc1	-124	-70	60*	.	-3	-102	45*
Cc1c(S(=O)(=O)c2ccccn2)c(N)n(Cc2ccccc2Cl)c1C	-19	-5	-3	0	-4	.	.
Cc1ccc2c(Cl)cc(Cl)c(OCC(=O)Nc3ccc(C)c(S(=O)(=O)N(C)C)c3)c2n1	26	5	-5	.	2	-3	.
O=C(CCN1C(=O)/C(=C/c2ccc(F)cc2)SC1=S)NNC(=O)c1ccncc1	-16	11	10	10	20	-8	.
COCCNc1nc(Nc2ccc(C#N)cc2)c2sccc2n1	.	.	.	17	.	.	.
CCCC(=O)N(Cc1cc(=O)[nH]c2ccccc12)c1cccc(C)c1	28	4	-28	.	-31	.	.
Cc1nc(CNC(=O)CC2C(=O)NCCN2Cc2ccc(F)cc2)cs1 (stereo unspecified)	-4	0	21	7	-6	.	.
COC(=O)c1c(-c2ccc(C)cc2)csc1NC(=S)NC(=O)c1ccc(F)cc1	6	-6	-24	.	-9	-3	.
COc1ccc(-c2noc(N3CCC(C(=O)Nc4ccc(OC)c(OC)c4)CC3)n2)cc1	27	17	47*	2	0	.	38*
COc1cccc2sc3ccc(C#Cc4ccc(N)cc4)cc3c(=O)c12	-111	-72	-40	28	24	.	.
COc1ccc(CCN(C)C(=O)CNC(=O)Cc2cccc3ccccc23)cc1OC	19	-18	5	-2	13	.	.
CSCCNC(=O)C1(C)CCN1C(=O)C/C=C/c1ccccc1 (stereo unspecified)	.	.	.	6	.	.	.
SMILES	aSyn 5UTR inh	Jurkat NFkB inh	697 NFkB inh	H9c2 TAG inh	Hep lipid drop	APP 5UTR inh	697 NFkB conf
COCCN1C[C@@H](CO)O[C@@H](n2cnc3c(NC(C)C)ncnc32)C1	.	.	.	-6	.	.	.
CCOc1cc(/C=C(/C#N)c2nc3ccccc3[nH]2)ccc1Oc1ccc([N+](=O)[O-])cn1	0	9	40*	.	-6	-22	7
CCOc1ccc(Nc2cc(Nc3ccccc3OCC)nc(C=C(C#N)C#N)n2)cc1	-6	-2	2	4	4	.	.
Cc1ccc(CSCCNC(=O)c2ccc(NS(C)(=O)=O)cc2)cc1	8	-12	36*	-2	-2	6	-4
COC(=O)c1ccccc1S(=O)(=O)NCc1nc2nc(C)cc(C)n2n1	5	-10	6	8	6	.	.
COc1ccc2cc3cc(C(=O)Nc4cc(OC)c(OC)c(OC)c4)oc3nc2c1	-1	38	37*	22	28	5	0
CCN(C(=O)CN1C(=O)NC2(CCc3ccccc32)C1=O)C1CCCCC1 (stereo unspecified)	-2	8	42*	40	.	.	22
O=C(CN1C(=O)NC2(CCCCCC2)C1=O)c1ccc2c(c1)OCCO2	-154	-110	-266	-11	5	-100	-132
CC1(C)Cc2c(sc(NC(=O)c3ccccc3)c2C(=O)O)CO1	-74	-12	-55	5	-29	-22	.
Cc1cc(C)n(-c2ccc(NC(=O)C3CCCCN3C(=O)c3cc(C)oc3C)cc2)n1 (stereo unspecified)	-2	-11	0	.	2	.	.
N=c1ccn(Cc2ccccc2Cl)cc1	3	41	46*	-81	-7	24	48*
Cc1ccccc1NC(=O)NNC(=O)COc1ccc2ccccc2c1	-4	4	16	12	1	.	.
Cc1c(CCC(=O)N2CCC(C(=O)O)(c3ccccc3)CC2)c(=O)oc2cc3oc4c(c3cc12)CCCC4	67*	-1	53*	.	.	.	37*
Cc1cc(NC(=O)COC(=O)c2c(Cl)cccc2Cl)no1	.	-69	-376	17	.	.	-360
COc1ccc(CCNc2cc(C)nc3c(-c4ccccc4)cnn23)cc1OC	34	-49	-173	.	-23	-12	.
COc1ccc(Br)cc1/C=N/NC(=O)c1ccc(COc2ccc3c(c2)CCC3)o1	-42	-7	-120	12	.	-4	.
CCOC(=O)c1ccc(N2CCCCC2)c(NS(=O)(=O)c2ccc(C)cc2)c1	-15	39	2	8	-49	.	.
CC(=O)Nc1nc2cc3c(cc2s1)OCCO3	-57	-130	-191	4	-3	.	.
